Measured values reported in ChEMBL document CHEMBL2040831, “Discovery of ((S)-5-(methoxymethyl)-7-(1-methyl-1H-indol-2-yl)-2-(trifluoromethyl)-4,7-dihydropyrazolo[1,5-a]pyrimidin-6-yl)((S)-2-(3-methylisoxazol-5-yl)pyrrolidin-1-yl)methanone as a potent and selective I(Kur) inhibitor” (J Med Chem, 2012).

Key:
[1] = target: T1, Potassium voltage-gated channel subfamily A member 5 (Homo sapiens, UniProt P22460); assay: Inhibition of human KV1.5 ion channel expressed in mouse L929 cells at 0.3 uM by whole cell patch clamp assay; format: cell-based
T1 sequence (P22460 whole entry): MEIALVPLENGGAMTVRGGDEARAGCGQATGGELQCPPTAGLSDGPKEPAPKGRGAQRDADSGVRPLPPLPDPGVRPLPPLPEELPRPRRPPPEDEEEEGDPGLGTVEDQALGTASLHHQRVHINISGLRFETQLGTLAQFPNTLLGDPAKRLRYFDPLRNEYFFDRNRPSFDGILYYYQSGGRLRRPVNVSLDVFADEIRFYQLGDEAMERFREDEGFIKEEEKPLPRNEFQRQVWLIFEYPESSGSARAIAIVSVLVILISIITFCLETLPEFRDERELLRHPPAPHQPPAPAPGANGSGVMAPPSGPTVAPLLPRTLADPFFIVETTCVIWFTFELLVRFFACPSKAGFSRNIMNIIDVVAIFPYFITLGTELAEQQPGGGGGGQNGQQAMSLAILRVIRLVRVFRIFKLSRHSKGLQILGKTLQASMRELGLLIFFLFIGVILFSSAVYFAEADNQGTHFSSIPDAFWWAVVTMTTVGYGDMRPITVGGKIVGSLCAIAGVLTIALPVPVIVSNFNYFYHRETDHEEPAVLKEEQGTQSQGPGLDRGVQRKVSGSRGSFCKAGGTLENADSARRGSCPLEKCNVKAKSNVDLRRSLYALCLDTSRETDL

[2] = Drug degradation assessed as GSH adduct formation by fluorescence detection assay; format: physicochemical
Outline: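 Test article at 100 μM incubated 30 min at 37 °C with 2 mg/mL human liver microsomes in 0.1 M potassium phosphate buffer containing 2 mM NADPH and 2 mM dansyl glutathione. Quenched with 2 volumes of 5 mM dithiothreitol in methanol, vortexed and centrifuged. Supernatant analysed by HPLC with fluorescence detection (Ex 340 nm, Em 525 nm) to quantify GSH adducts.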

[3] = target: hERG (KCNH2) (Homo sapiens, UniProt Q12809); assay: Inhibition of human ERG expressed in HEK293 cells at 10 uM by patch clamp assay; format: cell-based; conditions: HEK293 cells expressing human ERG
hERG (KCNH2), sequence (Q12809 whole entry): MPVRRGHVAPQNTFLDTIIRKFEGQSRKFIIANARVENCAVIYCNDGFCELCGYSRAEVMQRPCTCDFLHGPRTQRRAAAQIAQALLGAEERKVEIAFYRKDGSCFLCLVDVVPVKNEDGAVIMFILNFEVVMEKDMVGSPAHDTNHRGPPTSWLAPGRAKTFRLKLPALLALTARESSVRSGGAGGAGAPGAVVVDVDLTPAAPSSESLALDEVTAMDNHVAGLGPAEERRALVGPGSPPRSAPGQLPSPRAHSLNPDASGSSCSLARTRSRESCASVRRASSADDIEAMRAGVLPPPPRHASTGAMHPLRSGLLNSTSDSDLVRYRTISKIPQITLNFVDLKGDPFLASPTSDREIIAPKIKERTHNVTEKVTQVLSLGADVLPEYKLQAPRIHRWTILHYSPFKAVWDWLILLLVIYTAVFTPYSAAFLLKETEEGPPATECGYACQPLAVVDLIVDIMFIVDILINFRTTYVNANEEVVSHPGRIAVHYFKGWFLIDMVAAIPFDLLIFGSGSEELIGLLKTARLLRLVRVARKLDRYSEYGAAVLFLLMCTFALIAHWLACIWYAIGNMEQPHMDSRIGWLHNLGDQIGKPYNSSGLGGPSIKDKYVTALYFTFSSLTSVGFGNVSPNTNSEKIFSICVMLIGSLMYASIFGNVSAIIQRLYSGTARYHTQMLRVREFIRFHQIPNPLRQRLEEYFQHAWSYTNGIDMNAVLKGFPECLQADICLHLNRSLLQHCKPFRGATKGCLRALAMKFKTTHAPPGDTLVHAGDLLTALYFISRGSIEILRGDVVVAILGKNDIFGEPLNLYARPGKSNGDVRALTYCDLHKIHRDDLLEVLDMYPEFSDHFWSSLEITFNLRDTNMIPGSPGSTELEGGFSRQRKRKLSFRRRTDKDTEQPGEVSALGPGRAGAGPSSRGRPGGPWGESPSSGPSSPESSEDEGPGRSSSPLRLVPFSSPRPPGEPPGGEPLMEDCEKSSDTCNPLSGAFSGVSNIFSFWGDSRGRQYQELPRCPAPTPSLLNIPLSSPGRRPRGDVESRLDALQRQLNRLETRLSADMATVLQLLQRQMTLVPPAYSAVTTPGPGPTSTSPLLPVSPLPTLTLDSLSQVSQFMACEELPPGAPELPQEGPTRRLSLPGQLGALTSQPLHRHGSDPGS

[4] = target: T1, Potassium voltage-gated channel subfamily A member 5; assay: Inhibition of human KV1.5 ion channel expressed in mouse L929 cells by whole cell patch clamp assay; format: cell-based
[5] = tested on: Liver microsomes; assay: Metabolic stability in rat liver microsomes; format: ADME, Microsome
[6] = tested on: Liver microsomes; assay: Metabolic stability in human liver microsomes; format: ADME, Microsome

Compound: CC1=C(C(=O)N2CCC[C@H]2c2ccc(F)cc2)[C@@H](c2ccc(Cl)c(Cl)c2)n2ncc(C)c2N1
- inhibition [1]: 45%
- GSH adduct formation [2]: < 1%

Compound: CC1=C(C(=O)N2CCC[C@H]2c2cc(C)no2)[C@@H](c2ccc(Cl)c(Cl)c2)n2nccc2N1
- inhibition at 10 µM [3]: 41%
- GSH adduct formation [2]: 21%
- IC50 [4]: 83 nM

Compound: CC1=C(C(=O)N2CCC[C@H]2c2ccc(F)cc2)[C@@H](c2ccc(Cl)c(Cl)c2)n2nc(C(F)(F)F)cc2N1
- inhibition [1]: 37%

Compound: CC1=C(C(=O)N2CCN(c3ccc(F)cc3)CC2)C(c2ccc(Cl)c(Cl)c2)n2nc(C)cc2N1 (racemic)
- Stability [5]: Unstable
- inhibition at 10 µM [3]: 60%
- Stability [6]: Unstable
- GSH adduct formation [2]: < 1%
- IC50 [4]: 124 nM

Compound: CC1=C(C(=O)N2CCN(c3ccc(F)cc3)CC2)C(c2ccc(Cl)c(Cl)c2)n2nc(Cl)cc2N1 (racemic)
- IC50 [4]: 209 nM

Compound: CC1=C(C(=O)N2CCN(c3ccc(F)cc3)CC2)C(c2ccc(Cl)c(Cl)c2)n2nc(C(F)(F)F)cc2N1 (racemic)
- IC50 [4]: 419 nM

Compound: CC1=C(C(=O)N2CCC[C@H]2c2ccc(F)cc2)[C@@H](c2ccc(Cl)c(Cl)c2)n2nc(C)cc2N1
- Stability [5]: Unstable
- inhibition at 10 µM [3]: 10%
- Stability [6]: Unstable
- GSH adduct formation [2]: 5%
- IC50 [4]: 100 nM

Compound: CC1=C(C(=O)N2CCC[C@H]2c2cc(C)no2)[C@@H](c2ccc(Cl)c(Cl)c2)n2nc(C)cc2N1
- Stability [5]: Unstable
- inhibition at 10 µM [3]: 13%
- Stability [6]: Unstable
- GSH adduct formation [2]: < 1%
- IC50 [4]: 165 nM

Compound: CC1=C(C(=O)N2CCC[C@H]2c2cc(C)no2)[C@@H](c2nc3ccccc3s2)n2nc(C(F)(F)F)cc2N1
- IC50 [4]: 281 nM
